Measured values: ChEMBL document CHEMBL1799922, “Synthesis and antimycobacterial activity of prodrugs of indeno[2,1-c]quinoline derivatives” (Eur J Med Chem, 2011)
≈ marks a conversion by molar mass, not a printed value.

Columns and labels:
[1] = Cytotoxicity against human U937 cells assessed as cell viability at 1.25 ug/ml after 72 hrs by MTT assay; type: cell-based, U-937; settings: read-out: Activity
Summary of the method: (§1)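 U937 human monocytic cells plated at 1 × 10^5 cells/mL and allowed to adhere for 1 h at 37 °C in 5% CO2. Non-adherent cells were washed off with RPMI 1640. Adherent cells were exposed to compound in triplicate, with medium alone as the live control and 3% Tween 20 as the dead control. MTT (5 mg/mL in PBS) was then added for 3 h at 37 °C. Formazan was dissolved in 0.4 M HCl/isopropanol and absorbance read at 600 nm. Results are expressed as % cell viability.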

[2] = Half life in human blood serum by LC-MS analysis; type: ADME, cell-free, Plasma
Summary of the method: (§2)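 Enzymatic hydrolysis: 1 mg prodrug dissolved in 1 mL ethanol, then 200 µL preheated human blood serum diluted to 80% with 0.16 M phosphate buffer (pH 7.4) was added. Samples were kept at 37 °C (24 h) and centrifuged 10 min at 10,000 rpm. Remaining prodrug in the supernatant was monitored by TLC and LC-MS. t1/2 is the time to 50% hydrolysis.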

[3] = system: Mycobacterium tuberculosis; assay: Antimicrobial activity against Mycobacterium tuberculosis H37Rv ATCC 27294 after 16 to 24 hrs by microplate alamar blue assay; type: functional
Summary of the method: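 M. tuberculosis H37Rv inoculum 2×10^5 cfu/mL (100 µL) added to twofold dilutions in Middlebrook 7H12 medium; final test range 128 µM to 0.5 µM from 12.8 mM DMSO stocks. Incubated 37 °C; day 7 Tween 80 plus Alamar Blue added, further 16-24 h at 37 °C. Fluorescence ex 530/em 590 nm; MIC = lowest concentration giving >90% fluorescence reduction versus replicate bacteria-only controls. Rifampin, isoniazid controls.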

[4] = Stability of the compound in 10% aqueous ammonia buffer at pH 8 assessed as hydrolysis to 2-bromo-6-(1H-imidazol-1-yl)-7H-indeno[2,1-c]quinolin-7-one oxime at 1 mg at 37 degC by LC-MS analysis; type: physicochemical; design: scale not given: the % may be the effect or the level left
Summary of the method: (§3)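 Chemical hydrolysis: 1 mg prodrug dissolved in 1 mL of 10% aqueous ammonia in methanol (pH 8) and held in a thermostatted water bath at 37 °C, up to 24 h. Conversion to the parent oxime was followed by TLC and LC-MS. t1/2 is the time to 50% hydrolysis.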

[5] = Half life in 10% aqueous ammonia buffer at pH 8 assessed as hydrolysis to 2-bromo-6-(1H-imidazol-1-yl)-7H-indeno[2,1-c]quinolin-7-one oxime at 37 degC by LC-MS analysis; type: physicochemical; summary of the method: as §3
[6] = Selectivity index, ratio CC50 for human U937 cells to MIC for Mycobacterium tuberculosis H37Rv ATCC 27294; type: functional, U-937
[7] = Cytotoxicity against human U937 cells assessed as cell viability at 5 ug/ml after 72 hrs by MTT assay; type: cell-based, U-937; settings: read-out: Activity; summary of the method: as §1
[8] = Octanol-water partition coefficient, log P of the compound at pH 7.4 at room temperature by UV spectrophotometric analysis; type: physicochemical
Summary of the method: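 Shake-flask method at room temperature: 1-octanol and phosphate buffer (pH 7.4) were pre-saturated by shaking for 24 h. Compound at 10^-4 M in equal volumes of both phases was shaken vigorously for 1 h, left to stand 15 min, then centrifuged 10 min at 10,000 rpm. UV absorbance of each phase was read at 280 nm against blanks, and P was taken as the octanol/water absorbance ratio.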

Serum = assay: Stability of the compound in 80% human blood serum assessed as hydrolysis to 2-bromo-6-(1H-imidazol-1-yl)-7H-indeno[2,1-c]quinolin-7-one oxime at 1 mg after 24 hrs at 37 degC by LC-MS analysis; type: ADME, cell-free; design: scale not given: the % may be the effect or the level left; summary of the method: as §2
[9] = Cytotoxicity against human U937 cells assessed as cell viability at 10 ug/ml after 72 hrs by MTT assay; type: cell-based, U-937; settings: read-out: Activity; summary of the method: as §1
[10] = Cytotoxicity against human U937 cells assessed as cell viability at 20 ug/ml after 72 hrs by MTT assay; type: cell-based, U-937; settings: read-out: Activity; summary of the method: as §1

For CCC(=O)O/N=C1\c2ccccc2-c2c1c(-n1ccnc1)nc1ccc(Br)cc21, the viability at 72 h, 1.25 ug/ml [1] was 84%, the half-life [2] was 84 h and the MIC [3] was 0.29 µg/mL (≈ 0.648 µM). For the same compound, the Activity [4] was 95%, the half-life [5] was 48 h and the “Selectivity Index” value [6] was greater than 137. It also gave a viability at 72 h, 5 ug/ml [7] of 86%, a logD [8] of 1.2 and an Activity (Serum) of 90%. For the same compound, the viability at 72 h, 10 ug/ml [9] was 75% and the viability at 72 h, 20 ug/ml [10] was 67%.

Compound C[C@H](NC(=O)OC(C)(C)C)C(=O)O/N=C1\c2ccccc2-c2c1c(N1CCN(c3ccccn3)CC1)nc1ccc(Br)cc21 has a viability at 72 h, 1.25 ug/ml [1] of 100%, a half-life [2] of 480 h and an MIC [3] of 6 µg/mL (≈ 9.12 µM). It also gave an Activity [4] of 95%, a half-life [5] of 48 h and a logD [8] of 1.7. The Activity (Serum) was 66% and the viability at 72 h, 10 ug/ml [9] was 100%.

Compound CC(=O)NCC(=O)O/N=C1\c2ccccc2-c2c1c(N1CCN(c3ccccn3)CC1)nc1ccc(Br)cc21 has a viability at 72 h, 1.25 ug/ml [1] of 83%, a half-life [2] of 192 h and an MIC [3] of 6 µg/mL (≈ 10.2 µM). The Activity [4] was 95%, the half-life [5] was 144 h and the logD [8] was 1.2. It also gave an Activity (Serum) of 95% and a viability at 72 h, 10 ug/ml [9] of 77%.

With CCCCCC(=O)O/N=C1\c2ccccc2-c2c1c(-n1ccnc1)nc1ccc(Br)cc21 the viability at 72 h, 1.25 ug/ml [1] was 81%, the half-life [2] was 240 h and the MIC [3] was 1.5 µg/mL (≈ 3.07 µM). The Activity [4] was 90%, the half-life [5] was 144 h and the logD [8] was 2.1. For the same compound, the Activity (Serum) was 85% and the viability at 72 h, 10 ug/ml [9] was 100%.

With CC(C)(C)OC(=O)NCC(=O)O/N=C1\c2ccccc2-c2c1c(N1CCN(c3ccccn3)CC1)nc1ccc(Br)cc21 the viability at 72 h, 1.25 ug/ml [1] was 87%, the half-life [2] was 24 h and the MIC [3] was 1.55 µg/mL (≈ 2.41 µM). The Activity [4] was 95%, the half-life [5] was 3.6 h and the “Selectivity Index” value [6] was 22. For the same compound, the viability at 72 h, 5 ug/ml [7] was 82%, the logD [8] was 0.7 and the Activity (Serum) was 95%. For the same compound, the viability at 72 h, 10 ug/ml [9] was 63% and the viability at 72 h, 20 ug/ml [10] was 49%.

Work on CC(C)(C)OC(=O)NC(Cc1cccc(F)c1)C(=O)O/N=C1\c2ccccc2-c2c1c(N1CCN(c3ccccn3)CC1)nc1ccc(Br)cc21 (stereo unspecified) yielded a viability at 72 h, 1.25 ug/ml [1] of 92%, a half-life [2] of 144 h and an MIC [3] of 2.98 µg/mL (≈ 3.96 µM). The Activity [4] was 95%, the half-life [5] was 72 h and the “Selectivity Index” value [6] was greater than 13. For the same compound, the viability at 72 h, 5 ug/ml [7] was 90%, the logD [8] was 1.1 and the Activity (Serum) was 95%. The viability at 72 h, 10 ug/ml [9] was 79% and the viability at 72 h, 20 ug/ml [10] was 84%.

CC(=O)O/N=C1\c2ccccc2-c2c1c(-n1ccnc1)nc1ccc(Br)cc21 showed a viability at 72 h, 1.25 ug/ml [1] of 87%, a half-life [2] of 84 h and an MIC [3] of less than 0.2 µg/mL. The Activity [4] was 95%, the half-life [5] was 48 h and the “Selectivity Index” value [6] was greater than 71. The viability at 72 h, 5 ug/ml [7] was 78%, the logD [8] was 1.1 and the Activity (Serum) was 94%. It also gave a viability at 72 h, 10 ug/ml [9] of 59% and a viability at 72 h, 20 ug/ml [10] of 42%.

With CCCCCCCCC(=O)O/N=C1\c2ccccc2-c2c1c(-n1ccnc1)nc1ccc(Br)cc21 the viability at 72 h, 1.25 ug/ml [1] was 87%, the half-life [2] was 72 h and the MIC [3] was 0.39 µg/mL (≈ 0.734 µM). The Activity [4] was 95%, the half-life [5] was 24 h and the “Selectivity Index” value [6] was greater than 102. The viability at 72 h, 5 ug/ml [7] was 85%, the logD [8] was 1.9 and the Activity (Serum) was 95%. The viability at 72 h, 10 ug/ml [9] was 77% and the viability at 72 h, 20 ug/ml [10] was 72%.

CCCCC(=O)O/N=C1\c2ccccc2-c2c1c(-n1ccnc1)nc1ccc(Br)cc21 showed a viability at 72 h, 1.25 ug/ml [1] of 85%, a half-life [2] of 144 h and an MIC [3] of 0.28 µg/mL (≈ 0.589 µM). For the same compound, the Activity [4] was 90%, the half-life [5] was 72 h and the “Selectivity Index” value [6] was 60. For the same compound, the viability at 72 h, 5 ug/ml [7] was 82%, the logD [8] was 1.6 and the Activity (Serum) was 90%. It also gave a viability at 72 h, 10 ug/ml [9] of 75% and a viability at 72 h, 20 ug/ml [10] of 51%.

In the case of CCCC(=O)O/N=C1\c2ccccc2-c2c1c(-n1ccnc1)nc1ccc(Br)cc21, the viability at 72 h, 1.25 ug/ml [1] is reported as 85%, the half-life [2] is reported as 96 h and the MIC [3] is reported as less than 0.2 µg/mL. For the same compound, the Activity [4] was 95%, the half-life [5] was 36 h and the “Selectivity Index” value [6] was greater than 200. It also gave a viability at 72 h, 5 ug/ml [7] of 88%, a logD [8] of 1.5 and an Activity (Serum) of 90%. It also gave a viability at 72 h, 10 ug/ml [9] of 69% and a viability at 72 h, 20 ug/ml [10] of 70%.
